Compounds with a hit are over-represented: about 3.7% of the library has one in this group of screens.
KCNQ1 pot: human KCNQ1 channel potentiation or activation; P51787; CHO-K1 KCNQ1, thallium flux FluxOR fluorescence; stronger effect = higher value; B-score at 10 µM; actives 0.35% (n = 310,000); AID 2648;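 active = fluorescence ratio B-score, a plate-corrected score, at least three library SD, with initial intensity B-score within 5 SD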
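System: Stable KCNQ1 CHO-K1 line | Incubation: 90 min dye loading and 20 min compound exposure, both at room temperature | Measure: Ratio B score | Medium: Assay buffer for compound exposure, DMSO matched across wells | Compound dosing: Single-concentration screen | Probe or stimulus: K+/Tl+ depolarizing stimulus | Measured by: Kinetic FluxOR fluorescence, 10 s baseline plus 110 s post-stimulus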
KCNQ1 inh: human KCNQ1 channel inhibition; B-score at 10 µM; AID 2642; actives 1.3% (n = 310,000); P51787; CHO-K1 KCNQ1, FluxOR thallium flux fluorescence; stronger effect = higher value;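 active = compounds whose thallium flux B-score, printed positive for inhibition, exceeds three library SD while starting fluorescence stays within three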;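 also: channel opened by potassium depolarization with thallium stimulus after 20 min compound exposure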
KCNK9 inh: blocks the human KCNK9 two-pore domain potassium channel; AID 488922; actives 1.2% (n = 310,000); HEK293 KCNK9, FluxOR thallium flux fluorescence; stronger effect = lower value; B-score at 10 µM; Q9NPC2;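 active = ratio B-score over 3 SD below the library mean, with starting fluorescence within 5 SD of its mean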;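 also: negative B-score means less thallium flux so channel inhibition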
hERG rescue: compounds protecting human hERG from proarrhythmic drug block; Q12809; CHO-hERG, FluxOR thallium flux, dofetilide IC70 present; activation (rescue from dofetilide block), less the hit threshold, % at 10 µM; actives 0.51% (n = 310,000); AID 1511;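 active = activation above the mean of controls blocked by dofetilide plus 5 SD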;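 also: thallium influx through hERG after potassium depolarization seen as dye fluorescence rise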
Kir21 block: Kir2.1 (mouse) channel inhibition; AID 1672; B-score at 10 µM; HEK293-Kir2.1, FluxOR thallium flux fluorescence; stronger effect = lower value; actives 0.85% (n = 310,000);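 active = fluorescence ratio B-score at or below minus 3 SD of library scores, with starting-brightness B-score within 2 SD, cut at about -4.2 in these data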;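 also: channel flux triggered by added potassium and thallium sulfate stimulus; B-score of peak minus minimum fluorescence over baseline after thallium stimulus; more negative B-score means stronger Kir2.1 block with less thallium influx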
KCNK3 inh: human KCNK3 channel inhibition, primary screen. actives 0.84% (n = 340,000). CHO-KCNK3 thallium flux, FluxOR fluorescence; stronger effect = lower value. B-score at 10 µM. O14649;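 active = B-score under library mean minus 4 SD, starting fluorescence ratio at most library mean plus 5 SD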;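 also: more negative B-score means stronger inhibition of thallium flux through KCNK3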
Target sequence (O14649 whole entry, looked up): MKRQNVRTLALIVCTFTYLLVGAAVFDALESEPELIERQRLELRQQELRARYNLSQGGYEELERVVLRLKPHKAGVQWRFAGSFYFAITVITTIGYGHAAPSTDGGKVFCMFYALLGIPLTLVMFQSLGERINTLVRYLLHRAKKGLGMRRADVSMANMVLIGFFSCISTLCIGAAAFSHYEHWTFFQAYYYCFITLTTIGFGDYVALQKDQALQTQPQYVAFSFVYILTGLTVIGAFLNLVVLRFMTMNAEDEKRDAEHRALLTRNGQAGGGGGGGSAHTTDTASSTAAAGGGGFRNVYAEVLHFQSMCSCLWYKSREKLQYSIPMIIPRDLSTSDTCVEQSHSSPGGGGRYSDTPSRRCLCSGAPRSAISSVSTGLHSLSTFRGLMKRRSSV
Of the large screens only hits and unclear results are named; the others gave an inactive call; ! = not confirmed by another sample.

C[C@H](O)[C@@H]1C(=O)N2CCc3ccc(N4CCOCC4)cc3[C@@H]2C[C@@H]1N(C)C(=O)Nc1ccccc1	none (no result: KCNQ1 pot, KCNQ1 inh, KCNK9 inh, hERG rescue, Kir21 block)
CCOc1cccc(C2/C(=C(/O)c3ccc4c(c3)CC(C)O4)C(=O)C(=O)N2Cc2cccnc2)c1 (stereo not given)	none
CSc1ccc(CN(C)C(C)C(=O)NCc2ccccc2)cc1 (stereo not given)	Kir21 block -9.7
O=C(CCC1N=C2c3ccccc3N=C(SCc3ccc(Cl)cc3)N2C1=O)NCc1ccco1 (stereo not given)	KCNK9 inh -7.75
O=C(Nc1cccc(-c2nc3ccccc3s2)c1)c1cc(=O)c2ccccc2o1	none
CCOC(=O)n1c(=O)n(Cc2ccc(Cl)c(Cl)c2)c2ccccc21	KCNK9 inh -7.37
C=CCn1c(SCC(=O)NC2(C)CCS(=O)(=O)C2)nc2ccccc21 (stereo not given)	none (no result: KCNQ1 pot, KCNQ1 inh, KCNK9 inh, hERG rescue, Kir21 block)
CC1=NNC(=O)C1CC(=O)N/N=C/C=C/c1ccccc1 (stereo not given)	hERG rescue 21
Nc1cc(=O)[nH]c(SCc2nc3ccccc3n2Cc2ccccc2)n1	hERG rescue 6.1
Cc1ccc(S(=O)(=O)n2nccc2-c2c(-c3ccccc3)noc2C)cc1	KCNK9 inh -7.25
COc1ccc(-c2noc(CCCCC(=O)N3CCN(c4cc(C)ccc4C)CC3)n2)cc1	KCNK3 inh -11 (no result: KCNQ1 pot, KCNQ1 inh, KCNK9 inh, hERG rescue, Kir21 block)
O=[N+]([O-])c1cccc(-c2noc(-c3ccco3)n2)c1	none
COCCCNCCOCCOc1ccc(Cl)cc1C(C)(C)C	Kir21 block -6.2
Cc1cc(C)nc(SCCCNCc2c(F)cccc2Cl)n1	none
Clc1ccc(CSc2nnc(CNc3cccc(Cl)c3)o2)cc1	KCNQ1 inh 6
COc1ccc(NC(=O)CSC2=C(C#N)C(c3ccco3)C(C(=O)Nc3nc4ccccc4s3)=C(C)N2)cc1 (stereo not given)	none
O=[N+]([O-])c1ccc(N=Nc2c(Cl)cc(O)cc2Cl)cc1	KCNQ1 inh 8, Kir21 block -6.9
O=C(Cc1cccs1)Nc1nc(-c2ccc(F)cc2F)cs1	KCNK9 inh -7.53
CC(C)(c1ccccc1)c1ccc(OCC(O)CNC2CCN(Cc3ccccc3)CC2)cc1 (stereo not given)	KCNQ1 inh 8, KCNK9 inh -7.5, Kir21 block -4.9
CCNc1nc(NC(C)C)nc(Oc2ccc(=O)n(C)n2)n1	none
COc1ccccc1C(CCNCc1ccc(N(C)C)cc1)c1ccc(OC(C)C)cc1 (stereo not given)	KCNQ1 inh 10, Kir21 block -4.38
Cc1c(C(=O)N2CCN(c3ccccc3)CC2)sc2ncnc(N3CCN(c4ccccn4)CC3)c12	none
COc1ccc(NC(=O)/C(=C/c2ccc(OC(C)=O)c(OC)c2)NC(C)=O)cc1	KCNQ1 pot 88
COc1ccc(-c2nn(-c3ccccc3)cc2/C=C/C(=O)N2CCN(c3ccccn3)CC2)cc1	KCNQ1 inh 6
O=C(COC(=O)c1cccc(S(=O)(=O)NCc2ccccc2)c1)c1ccccc1	none
CCn1nc(NS(=O)(=O)c2ccccc2[N+](=O)[O-])c2cc3cccc(C)c3nc21	none
O=C(N/N=C/C(Br)=C/c1ccccc1)c1ccccc1[N+](=O)[O-]	KCNK9 inh -6.9
CCOc1ccc(NC(=O)c2ccc(N)cc2)cc1	KCNQ1 pot 11
COc1ccc(CC(=O)NNC(=O)c2nn(Cc3ccccc3)c(=O)c3ccccc23)cc1OC	none
Cc1cccc(C(=O)NCCc2nnc(SCC(=O)Nc3cccc(C(=O)O)c3)n2C)c1	none
OCCNCc1cc(Br)ccc1OCc1ccc(Cl)cc1Cl	none
CCc1c(C)sc2nc(C(C)C)nc(SCC(=O)N3CCc4ccccc4C3)c12	KCNQ1 inh 9 (no result: KCNK3 inh)
Cc1ccc2[nH]c(=O)c(CN(Cc3ccccc3)C(=S)NCCCN(C)C)cc2c1	Kir21 block -4.65
CN1CCN(Cc2ccc(-c3ccc(Cl)cc3)o2)CC1	Kir21 block -4.7
Cc1ccccc1NCN1C(=O)C2CCC(C)(C1=O)C2(C)C (stereo not given)	none
O=C1c2ccccc2C(=O)N1C(CO)C(O)c1ccc([N+](=O)[O-])cc1 (stereo not given)	none
COc1ccc(N2CCCn3c2nc2c3c(=O)n(CCc3ccccc3)c(=O)n2C)cc1	none
O=C(COC(=O)c1ccc2c(c1)OCO2)Nc1nc(-c2ccccc2)cs1	none
O=C(NCC1CCCO1)c1ccccc1-c1nc(-c2ccc(Cl)cc2)no1 (stereo not given)	KCNQ1 inh 6
c1ccc(C(c2ccccc2)N2CCN(c3nc4ccccc4n4cnnc34)CC2)cc1	KCNQ1 inh 6 (no result: KCNK3 inh)
CN(C(=O)c1ccccc1F)C(c1ccccc1)c1ccccc1	Kir21 block -7.19
Cc1cccc2cc3c(N)c(C#N)sc3nc12	none
Cc1cc(C)c(C(=O)COC(=O)c2cccc(S(=O)(=O)NCc3ccccc3)c2)cc1C	Kir21 block -4.3
COc1cc(N/N=C/c2ccc(N(C)C)cc2)ncn1	none
C=C1C(=O)O[C@@]23[C@H]1CC[C@@H](C)[C@@H]2CC[C@@]1(C)O[C@@H]31	none (no result: KCNQ1 pot, KCNQ1 inh, KCNK9 inh, hERG rescue, Kir21 block)
COc1cc2c(cc1NC(=S)Nc1cccc(C(F)(F)F)c1)oc1ccccc12	KCNQ1 inh 7
COc1ccc(NC(=S)NNc2ccc([N+](=O)[O-])cc2S(=O)(=O)Nc2ccc(C)cc2C)cc1	KCNQ1 inh 7
COC(=O)c1c(NS(=O)(=O)Cc2ccccc2)sc2c1CCCC2	KCNQ1 pot 13, hERG rescue 17.7
O=C(CCCOc1ccc(Br)cc1)NCCc1ccc(OC(F)F)cc1	none
COc1ccccc1-c1ccc(SCc2ccc(F)cc2)nn1	none
COc1ccc2cc(C(C)C(=O)Nc3cccc(S(=O)(=O)N(C)C)c3)ccc2c1 (stereo not given)	none
O=C(Nc1nccs1)c1ncc(Cl)c(Cl)c1Cl	none
CC(C)(C)c1ccc(OCCCNC2CCCC2)cc1	Kir21 block -4.3
COc1ccc(-c2cn3nc(SCC(=O)NC4CCCCC4)ccc3n2)cc1	hERG rescue 5.3
CCOC(=O)c1ccc(NC(=O)Cn2nnc(-c3ccccc3)n2)cc1	hERG rescue 14
Nc1c(-c2ccccc2Cl)cnn1-c1cccc([N+](=O)[O-])c1	KCNK9 inh -7.6
COc1ccc(S(=O)(=O)Nc2cc3c4c(c2)CCN4C(=O)CC3)cc1OC	none
C=CCc1ccccc1OCC(O)CN1CCN(Cc2ccc3c(c2)OCO3)CC1 (stereo not given)	Kir21 block -4.6!
Nn1c(SCC(=O)Nc2ccc(OC(F)F)cc2)nnc1-c1ccco1	none
O=c1[nH]sc2ccccc12	KCNQ1 pot 13
O=c1oc(-c2ccccc2)nc2c1C1(CCCCC1)Cc1ccccc1-2	none
COC(=O)c1ccc(C2N=C(c3cccs3)CC(c3ccccc3O)N2)cc1 (stereo not given)	KCNQ1 inh 7
CCOC(=O)c1cc(CC)sc1NC(=O)CN1CCN(C(=O)c2ccco2)CC1	KCNQ1 pot 23
